The record followed here is ChEMBL document CHEMBL1177728, “Discovery and optimization of boronic acid based inhibitors of autotaxin” (J Med Chem, 2010).

The target of assay [1] is T1, Autotaxin (Homo sapiens, UniProt Q13822). As to the kind of experiment: Inhibition of 6x-histidine-tagged human recombinant ATX expressed in HEK293 cells assessed as lysophosphatidulcholine release. Format: cell-based. A digest of the protocol: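 LPC (18:1) choline release: ATX (~40 nM) secreted by transfected HEK293 cells into serum-free medium, TALON-purified, in 50 mM Tris-HCl pH 7.4 with 0.01% Triton X-100. Substrate added as 80 μM LPC with 10 mM MgCl2 and CaCl2, 3 h at 37 C.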

Assay [2] addresses T1, Autotaxin. As to the kind of experiment: Inhibition of 6x-histidine-tagged human recombinant ATX expressed in HEK293 cells using bisP-nitrophenyl phosphate as a substrate. The assay is classed as cell-based. As to conditions: read-out: IC50.
The target of assay [3] is T1, Autotaxin. As to the kind of experiment: Inhibition of 6x-histidine-tagged human recombinant ATX expressed in HEK293 cells assessed as residual enzyme activity by lysophosphatidulcholine release assay. The assay is classed as cell-based. A digest of the protocol: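 Residual activity in the LPC (18:1) choline release assay with purified His-tagged ATX (~40 nM), pH 7.4 Tris with 0.01% Triton X-100, 3 h at 37 C. Inhibitor titrated at 10 concentrations, 0.01–30 μM. Choline detected at 405 nm via choline oxidase/HRP/ABTS.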

Assay [4] addresses T1, Autotaxin. Kind of assay: Inhibition of 6x-histidine-tagged human recombinant ATX expressed in HEK293 cells assessed as residual activity using bisP-nitrophenyl phosphate as a substrate; values are per cent of control.
Assay [5] deals with T1, Autotaxin. As to the kind of experiment: Inhibition of 6x-histidine-tagged human recombinant ATX expressed in HEK293 cells at 5 uM by CPF assay. The assay is classed as cell-based. A digest of the protocol: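 FRET substrate CPF4 at 2 μM with purified His-tagged ATX (~40 nM), run as the bis-pNPP format (pH 7.8 Tris-buffered saline, BSA-FAF, 3 h at room temperature). Fluorescence excited at 355 nm, emission 460 and 520 nm. Inhibitor at 5 μM final.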

The target in assay [6] is T1, Autotaxin. As to the kind of experiment: Inhibition of 6x-histidine-tagged human recombinant ATX expressed in HEK293 cells using bisP-nitrophenyl phosphate as a substrate at 5 uM. The assay is classed as cell-based. A digest of the protocol:
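bis-pNPP hydrolysis by purified His-tagged ATX (~40 nM) in Tris-buffered saline pH 7.8 with fatty-acid-free BSA 0.2 mg/mL. Bis-pNPP added as 2 mM stock, 3 h at room temperature. p-Nitrophenol read at 405 nm, corrected by 0 h absorbance. IC50 from 10 concentrations (0.025–100 μM); inhibition at 5 μM final; three independent experiments.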

Assay [7] concerns the target T1, Autotaxin. As to the kind of experiment: Inhibition of 6x-histidine-tagged human recombinant ATX expressed in HEK293 cells assessed as lysophosphatidulcholine release at 5 uM. The assay is classed as cell-based. A digest of the protocol:
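LPC (18:1) choline release: ATX (~40 nM) secreted by transfected HEK293 cells into serum-free medium, TALON-purified, in 50 mM Tris-HCl pH 7.4 with 0.01% Triton X-100. Substrate added as 80 μM LPC with 10 mM MgCl2 and CaCl2, 3 h at 37 C. Choline read at 405 nm by choline oxidase/HRP/ABTS with compound-absorbance correction. IC50 over 10 concentrations (0.01–30 μM); inhibition at 5 μM final.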

Usually IC50 stands for the concentration that inhibits the measured activity by half. As usually defined, the residual activity is the signal under treatment as a percentage of the control signal. For `COc1cc(/C=C2\SC(=O)N(Cc3ccc([N+](=O)[O-])cc3)C2=O)ccc1OCc1ccc(C(=O)O)cc1`, the half-maximal inhibitory concentration (IC50) was above 5000 nM at Autotaxin [1] and 442 nM at Autotaxin [2]. On Autotaxin [3], the Activity is 56%. Further, the residual activity at Autotaxin [4] was 33%.
What is called inhibition is the percentage by which the read-out fell short of the control. For the molecule `COc1cc(/C=C2\SC(=O)N(Cc3ccc(F)cc3)C2=O)ccc1OCc1ccc(C(=O)O)cc1`, the inhibition is 85% at Autotaxin [5], 91% at Autotaxin [6] and 55% on Autotaxin [7]. In addition, the results for the IC50 at Autotaxin [1] and on Autotaxin [2] were 2500 nM and 56 nM, respectively. In addition, the Activity at Autotaxin [3] is 35%. At Autotaxin [4], the residual activity is 10%.
Take `COc1cc(/C=C2\SC(=O)N(Cc3ccccc3)C2=O)ccc1OCc1ccc(C(=O)O)cc1`: the IC50 on Autotaxin [1] came out at 2900 nM; on Autotaxin [2], 248 nM. Besides, on Autotaxin [3], the Activity came to 29%. The residual activity at Autotaxin [4] is 9%.
`CC(C)Cc1ccc(-c2n[nH]c3c2C(c2ccc(N(C)C)cc2)C(C#N)=C(N)O3)cc1` (stereo unspecified): the figures for the inhibition at Autotaxin [5] and on Autotaxin [6] were 77% and 87%, respectively. The IC50 at Autotaxin [2] was 46 nM.
For the molecule `COc1cc(/C=C2\SC(=O)N(Cc3ccc(F)cc3)C2=O)ccc1OCc1cccc(C(=O)O)c1`, the 50% inhibitory concentration (IC50) on Autotaxin [1] worked out at 2050 nM. Besides, the Activity on Autotaxin [3] came to 42%.
Regarding `O=C(O)c1cccc(COc2ccc(/C=C3\SC(=O)N(Cc4ccc(F)cc4)C3=O)cc2)c1`, the half-maximal inhibitory concentration (IC50) on Autotaxin [1] came to 1070 nM. Besides, the Activity on Autotaxin [3] came out at 7%.
In the case of `COc1cc(/C=C2\SC(=O)N(Cc3ccc(Cl)cc3)C2=O)ccc1OCc1ccncc1`, the inhibition on Autotaxin [5] is 85%; on Autotaxin [6] it was 83%. The half-maximal inhibitory concentration (IC50) on Autotaxin [2] came to 68 nM.
As to `COc1cc(/C=C2\SC(=O)N(Cc3ccc(C(C)(C)C)cc3)C2=O)ccc1OCc1ccc(C(=O)O)cc1`, the figures for the IC50 at Autotaxin [1] and on Autotaxin [2] were 13600 nM and 18200 nM, respectively. Besides, on Autotaxin [3], the Activity amounted to 27%. Besides, the residual activity at Autotaxin [4] was 33%.
Turning to `CCCCCCCC/C=C\CCCCCCCC(=O)OC[C@@H](O)COP(=O)(O)O`, the inhibition at Autotaxin [5] is 67%; on Autotaxin [6] it was 80%. Further, on Autotaxin [4], the residual activity was found to be 39%.
In the case of `Cn1c(=O)n(C)c2cc(/C=C3\SC(=O)N(Cc4ccccc4)C3=O)ccc21`, the inhibition stood at 55% on Autotaxin [5] and 75% at Autotaxin [6]. The IC50 on Autotaxin [2] was 111 nM.
Turning to `CCOc1cc(/C=C2\SC(=O)N(Cc3ccccc3)C2=O)ccc1OCc1ccc(C(=O)O)cc1`, the inhibition was determined as 89% on Autotaxin [5] and 92% on Autotaxin [6]. For the same molecule, the IC50 on Autotaxin [2] was 161 nM.
Regarding `O=C(CSc1nc2ccc(N3C(=O)c4ccccc4C3=O)cc2s1)Nc1cccc(Cl)c1`, the figures for the inhibition at Autotaxin [5] and on Autotaxin [6] were 66% and 71%, respectively. Also, at Autotaxin [2], the IC50 was found to be 261 nM.
